APP 5'UTR act: activators of APP 5'UTR luciferase reporter, primary screen, SH-SY5Y cells; SH-SY5Y APP 5'UTR luciferase reporter, luminescence; zero percent = DMSO vehicle wells; activation, % at 2 µM; 190,000 compounds, 1% hits; AID 1276, 2008;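 active = activation above a set limit, based on mean plus 3 SD of controls, cut at about 140% in these data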
NF-kB expr up: activators of NF-kB expression in neurons, primary screen, cell-based, HTS. AID 1239, 2008. human neuronal cells, NF-kB reporter expression; hits give high values. 190,000 compounds, 1.6% hits. fold change at 12.5 µM; in the data active = fold change above about 3.3
Pf gametocyte: late stage P. falciparum gametocyte viability inhibitors, primary screen, ATP luminescence, HTS | AID 743093, 2013 | inhibition, % at 10.9 µM | 150,000 compounds, 0.065% hits | P. falciparum stage V gametocytes, 24 h;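 active = inhibition above the mean plus 3 SD of compounds within the control limits, set per campaign, cut at about 38% in these data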
STAT1 act-1: STAT1 signaling activators, primary screen, cell-based, HTS, luciferase reporter. activation (% of control), % at 5.5 µM. AID 932, 2007. 200,000 compounds, 2.6% hits. NIH 3T3 STAT1-luciferase reporter, IFN-gamma, luminescence; 100% = IFN-gamma alone, no compound;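 active = activation above the screen-wide mean activation plus 3 SD, cut at about 130% in these data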
STAT1 inh: STAT1 signaling inhibitors, primary screen, cell-based, HTS, luciferase reporter; NIH 3T3 STAT1-luciferase reporter, IFN-gamma, luminescence; inhibition, % at 5.5 µM; 200,000 compounds, 0.35% hits;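 active = inhibition above a set limit, the mean inhibition across all tested compounds plus 3 SD, cut at about 34% in these data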
STAT3 act-1: IL-6 driven STAT3 reporter potentiators, primary screen, U3A cells, luciferase, luminescence, MLSCN library. 190,000 compounds, 0.91% hits. AID 871, 2007. activation (% of control), % at 5.6 µM. IL-6 STAT3-luciferase reporter; 100% = signal with IL-6 EC80 alone;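 active = activation above the screen-wide mean of compound activation plus 3 SD, cut at about 130% in these data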
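system = STAT3-luciferase reporter U3A cells | reagent = IL-6 stimulus at 33 ng/mL final | timing = 1 h compound pre-exposure, 6 h IL-6 stimulation, 37 °C | measured by = luminescence | evaluation = % activation versus median of IL-6-stimulated wells | control set = IL-6-only wells as 100% reference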
STAT3 act-2: STAT3 reporter potentiators, retest of hits, confirmation, U3A cells, luciferase, luminescence. IL-6 potentiation; U3A cells lack STAT1; 100 means same as IL-6 alone. shares compounds with STAT3 act-1. potentiation (% of control), % at 5.7 µM. AID 1267, 2008. 1,200 compounds, 64% hits;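 active = percent activation of the STAT3 luciferase reporter above a set limit taken from the earlier primary screen, cut at about 130% in these data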
NFkB act 2: NF-kB reporter activators in human cells, counter-screen for STAT3 activator project. shares compounds with STAT3 act-1. NF-kappaB reporter activation. activation (% of control), % at 5.7 µM. 1,200 compounds, 11% hits. AID 1309, 2008; in the data active = activation above about 120%;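 also: reporter induced by TNF-alpha stimulation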
STAT1 act-2: STAT1 reporter activators, IFN-gamma induced, counter-screen for STAT3 activator project, cell-based, NIH 3T3, luciferase luminescence; NIH 3T3 STAT1-luciferase reporter; 1,200 compounds, 13% hits; shares compounds with STAT3 act-1; AID 1318, 2008; activation (% of control), % at 5.7 µM;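 active = activation above the solvent-only control well mean plus 3 SD, set per screening run, cut at about 120% in these data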
Each line names hits and unclear results; the compound was inactive in the other large screens (follow-up assays come after a bar, where shown). The list is not random: actives were taken first. Their share in the collection is about 3.9%.

Cc1ccc(C)c(/C=N/Nc2ccccn2)c1	STAT3 act-1 140.3 (no result: Pf gametocyte) | STAT3 act-2 inactive | NFkB act 2 inactive | STAT1 act-2 127.6
O=C(N/N=C/C=C\c1ccco1)c1ccccn1	none (no result: APP 5'UTR act, NF-kB expr up, STAT1 act-1, STAT1 inh, STAT3 act-1)
Cc1cc(C(=O)Cn2nnc3ccccc3c2=O)c(C)n1-c1c(C)n(C)n(-c2ccccc2)c1=O	none (no result: Pf gametocyte)
Cc1sc2nc(N)sc2c1C	STAT3 act-1 162.2 | STAT3 act-2 146.8 | NFkB act 2 inactive | STAT1 act-2 inactive
CC(=O)Nc1c(Cl)n(C(C)=O)c2ccccc12	STAT3 act-1 175 | STAT3 act-2 159 | NFkB act 2 inactive | STAT1 act-2 inactive
O=C(Cc1ccccc1)Nn1c(O)c(/C=C2\C=Nc3ccccc32)sc1=S	STAT3 act-1 170 | STAT3 act-2 inactive | NFkB act 2 inactive | STAT1 act-2 inactive
O=C(N/N=C/C(Br)=C/c1ccccc1)c1cnccn1	none (no result: APP 5'UTR act, NF-kB expr up, STAT1 act-1, STAT1 inh, STAT3 act-1)
NS(=O)(=O)c1ccc(CCNc2nc3c(-c4cccc(F)c4)nnn3c3ccccc23)cc1	STAT3 act-1 137.1 | STAT3 act-2 143.7 | NFkB act 2 inactive | STAT1 act-2 inactive
O=[N+]([O-])c1ccc(/C=C2\CCC(C3=CCCC3)=C2N2CCOCC2)cc1	none
CCC(C)c1ccc(S(=O)(=O)N2CCN3CCCC3C2)cc1 (stereo not given)	none (no result: APP 5'UTR act, NF-kB expr up, STAT1 act-1, STAT1 inh, STAT3 act-1)
CCOc1ccccc1-c1n[nH]c(=S)o1	STAT3 act-1 173 | STAT3 act-2 156 | NFkB act 2 inactive | STAT1 act-2 inactive
COc1ccc(C2NC(=O)CCC2[N+](=O)[O-])c(OC)c1OC (stereo not given)	none (no result: APP 5'UTR act, NF-kB expr up, STAT1 act-1, STAT1 inh, STAT3 act-1)
CCn1c(S(=O)(=O)O)nc2ccccc21	none (no result: APP 5'UTR act, NF-kB expr up, STAT1 act-1, STAT1 inh, STAT3 act-1)
Cn1c(C(=O)c2ccccc2[N+](=O)[O-])nc2ccccc21	STAT3 act-1 145 | STAT3 act-2 142 | NFkB act 2 inactive | STAT1 act-2 inactive
Cc1cccc2cc3c(NC(=O)c4ccccn4)nn(C)c3nc12	STAT3 act-1 156 | STAT3 act-2 140 | NFkB act 2 inactive | STAT1 act-2 inactive
OCCC1CN(Cc2cc3c(cc2Cl)OCO3)CCN1C1CCCC1 (stereo not given)	none
O=C(Nc1cccc([N+](=O)[O-])c1)c1ccc(-c2ccccc2)cc1	none
Cc1ccc(C(=O)N2CCN3C(=O)c4ccccc4C23c2ccccc2)cc1 (stereo not given)	STAT3 act-1 158.5 | STAT3 act-2 inactive | NFkB act 2 inactive | STAT1 act-2 inactive
C#CCn1c(=NC(=O)c2ccc(S(=O)(=O)N3CCc4ccccc4C3)cc2)sc2cc(S(N)(=O)=O)ccc21	STAT3 act-1 144 (no result: Pf gametocyte) | STAT3 act-2 138 | NFkB act 2 inactive | STAT1 act-2 inactive
O=C(CNc1ccc2ccccc2c1)N/N=C/c1cc2ccccc2nc1Cl	STAT3 act-1 144 | STAT3 act-2 138 | NFkB act 2 inactive | STAT1 act-2 inactive
CC(C)(C)[C@H]1COC(=O)CCC/C=C/C[C@H](CC(=O)NCCO)C(=O)N1	none (no result: APP 5'UTR act, NF-kB expr up, STAT1 act-1, STAT1 inh, STAT3 act-1)
Cn1c(SCC(=O)Nc2ccc3cn[nH]c3c2)nnc1-c1cccs1	STAT3 act-1 162.4 (no result: Pf gametocyte) | STAT3 act-2 149.2 | NFkB act 2 inactive | STAT1 act-2 inactive
O=C(CSc1nc2ccccc2o1)c1ccccc1	none
Cc1csc(NC(=O)Cc2coc3cc(C)c(C(C)C)cc23)n1	STAT3 act-1 137 (no result: Pf gametocyte) | STAT3 act-2 inactive | NFkB act 2 inactive | STAT1 act-2 inactive
O=C(Cc1csc(-c2ccccc2)n1)NCc1cccs1	none
Cc1cccc(-c2nnn3c2nc(NCCc2ccc(S(N)(=O)=O)cc2)c2ccccc23)c1	STAT3 act-1 145.3 | STAT3 act-2 155.4 | NFkB act 2 inactive | STAT1 act-2 inactive
CC(=O)NS(=O)(=O)c1ccc(NC(=O)c2ccccn2)cc1	none
Cc1sc2c(c1C)CN(C(C)(C)C)CN2C(=O)c1ccccc1	STAT3 act-1 142 (no result: Pf gametocyte) | STAT3 act-2 inactive | NFkB act 2 inactive | STAT1 act-2 inactive
Cc1ccc(-n2c(SCC(=O)Nc3ccc4cn[nH]c4c3)nnc2-c2ccco2)cc1	STAT3 act-1 149.2 (no result: Pf gametocyte) | STAT3 act-2 142.8 | NFkB act 2 inactive | STAT1 act-2 inactive
O=C(N/N=C/c1ccc(-c2cccc([N+](=O)[O-])c2)o1)c1cccs1	STAT3 act-1 137 | STAT3 act-2 inactive | NFkB act 2 inactive | STAT1 act-2 inactive
Cc1ccc(-c2nnn(CC(=O)N(c3ccccc3F)C(C(=O)NCC3CCCO3)c3c[nH]c4ccccc34)n2)cc1 (stereo not given)	STAT3 act-1 145 | STAT3 act-2 inactive | NFkB act 2 inactive | STAT1 act-2 inactive
COc1ccccc1CN1C(=O)c2ccccc2C1C(=O)NC1CCC(C)CC1 (stereo not given)	none
O=C1C(=C(c2ccccc2)c2ccccc2)Nc2ccccc21	STAT3 act-1 147 (no result: Pf gametocyte) | STAT3 act-2 139 | NFkB act 2 inactive | STAT1 act-2 inactive
COc1ccc(/C=N/NC(=O)c2cc(C)n(-c3ccccc3)c2C)cc1OC	none
Cc1ccc(S(=O)(=O)NC(=O)CSc2nc3ccccc3s2)cc1	STAT3 act-1 141 | STAT3 act-2 inactive | NFkB act 2 inactive | STAT1 act-2 inactive
CSc1ccccc1-c1nnc(-c2ccc(Cl)cc2Cl)o1	none
O=C(NCc1cccnc1)C1COc2ccccc2O1 (stereo not given)	none
C[C@H](CO)N1C[C@H](C)[C@@H](CN(C)Cc2ccccc2)Oc2c(NC(=O)C3CC3)cccc2C1=O	none (no result: APP 5'UTR act, NF-kB expr up, STAT1 act-1, STAT1 inh, STAT3 act-1)
N#Cc1cc2cc3c(cc2nc1SCC(=O)OC1CCCCC1)OCO3	none (no result: Pf gametocyte)
CN1c2ccsc2C(O)=C(C(=S)Nc2ccc(F)c(Cl)c2)S1(=O)=O	STAT3 act-1 142 (no result: Pf gametocyte) | STAT3 act-2 inactive | NFkB act 2 inactive | STAT1 act-2 inactive
Cc1cc(C)c(S(=O)(=O)NCC2CCC(C(=O)NCc3ccccn3)CC2)c(C)c1 (stereo not given)	none
COc1ccccc1/C=N/N(C(C)=O)c1nc(-c2ccc(F)cc2)cs1	STAT3 act-1 194.2 (no result: Pf gametocyte) | STAT3 act-2 185.2 | NFkB act 2 125.7 | STAT1 act-2 150.1
CN(Cc1cnccn1)Cc1ccccc1OCC(O)CN1CCc2ccccc2C1 (stereo not given)	none
